Experimental data taken from publication PMC9547662 (Investigational new drugs, 2018).

Key:
MM.1S cells [1] = experiment: MTS assay of cell growth in MM.1S cells; format: cell-based, human
[2] = system: ARE/Nrf2 transcriptional activity; experiment: ARE/NRF2 luciferase reporter assay in ARE/HepG2/Luciferase reporter cells; format: cell-based; conditions: 24 hours; for IC50: read-out: IC50 in HepG2 ARE/NRF2 reporter assay, 200μM t-BHQ, compounds 20nM to 10μM
In short: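 HepG2 ARE-luciferase reporter cells (7,000/well) cultured 24 h before test compound; t-BHQ added 30 min later; 24 h at […]; one-step luciferase reagent, luminescence read. Screen: 5μM, 200 or 500μM t-BHQ, two independent runs, Z-scores normalized to mean of compound-treated wells. Dose-response: […] serial dilutions 20nM–10μM plus 200μM t-BHQ; 0.5% DMSO control; percent of DMSO control.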

MM.1S cells [3] = experiment: Detection of mitochondrial superoxide; format: cell-based, human; conditions: 24 hours; for mitochondrial superoxide induction (rank among six drug candidates): 0.6, 1.25, 2.5 and 5μM
[4] = system: NRF2 nuclear translocation; experiment: NRF2 nuclear translocation high-content screen in HepG2 cells; format: cell-based; conditions: 0.625-10μM compound + 200μM t-BHQ, 2 hours
U266 cells [5] = experiment: Detection of mitochondrial superoxide; format: cell-based, human; conditions: 24 hours
[6] = system: NRF2 nuclear translocation; experiment: NRF2 nuclear translocation assay in MM.1S cells; format: cell-based, human; conditions: 2 hours, no t-BHQ
In short: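 MM.1S cells (300,000/well) exposed 2 h to test compound, DMSO or 2 mM N-acetyl-L-cysteine; fixed 4% PFA 30 min, permeabilized/blocked (2% BSA, 0.1% Triton X-100) 30 min; stained with Hoechst 33342 (4ug/mL) and NRF2-Alexa Fluor 488 antibody (1:1000); high-content imaging and image analysis; NRF2 inhibition expressed as Z-scores.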

U266 cells [7] = experiment: Viability by DAPI staining; format: cell-based, human; conditions: 5μM, 24 hours
In short: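 Over 24 hours, U266 cells (RPMI 1640, 10% heat-inactivated FBS, 1% L-glutamine, penicillin-streptomycin; 5% CO2, 37°C) were treated with test compound at 5μM, alone or with 200μM pyocyanin. Vehicle was the negative control and 200μM pyocyanin the positive control. Cells were stained with DAPI, and viability was scored by flow cytometry as percentage DAPI-negative. Mean and SEM are reported.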

U266 cells [8] = experiment: MTS assay of cell growth in U266 cells; format: cell-based, human; conditions: 5μM single agent, 24, 48 and 72 hours

| Compound | IC50 [2] | mitochondrial superoxide induction (rank among six drug candidates) (MM.1S cells [3]) | effect on nuclear translocation of NRF2 (ratio of cytoplasmic to nuclear NRF2) [4] | also measured |
| --- | --- | --- | --- | --- |
| Cc1ccc(NC(=O)c2cccc(C(C)(C)C#N)c2)cc1Nc1ccc2ncn(C)c(=O)c2c1 [AZ-628] | 1000 nM | followed by AZ-628 | affected nuclear translocation of NRF2 | cell growth (MM.1S cells [1]; 2.5μM and 5μM, 48 hours): significant inhibition of cell growth |
| C=CCc1cccc(/C=N/NC(=O)CN2CCN(Cc3ccccc3)CC2)c1O [PAC-1] | 2700 nM | – | – | – |
| O=C1NCCc2[nH]c(-c3ccncc3)cc21 [PHA-767491] | 2410 nM | most potent superoxide inducer | affected nuclear translocation of NRF2 | cell growth (MM.1S cells [1]; 2.5μM and 5μM, 48 hours): significant inhibition of cell growth |
| Cc1ccc(C(=O)Cn2c3c(sc2=N)CCCC3)cc1 [Pifithrin-α, pifithrin-α] | 160 nM | – | – | – |
| Cn1c2cccc(=O)c-2nc2ccccc21 [Pyocyanin, pyocyanin] | – | – | – | mitochondrial superoxide induction (MM.1S cells [3]; serial dilutions 0 to 300μM): efficient and dose-dependent induction of mitochondrial superoxide; mitochondrial superoxide induction (U266 cells [5]; serial dilutions 0 to 300μM): efficient and dose-dependent induction of mitochondrial superoxide |
| N#C/C(=C(/N)Sc1ccc(N)cc1)c1ccccc1C(F)(F)F [SL-327] | 310 nM | followed by AZ-628 and SL-327 | affected nuclear translocation of NRF2 | effect on nuclear translocation of NRF2 [6]: anticipated inhibitory effect on nuclear translocation of NRF2 |
| CC(C)(C)c1cc(O)ccc1O [t-BHQ, tert-butylhydroquinone] | – | – | – | induction of NRF2 transcriptional activity ([2]; 200μM or 500μM t-BHQ, HepG2 cells): robust induction of NRF2 transcriptional activity |
| brusatol | – | – | – | viability (percentage of DAPI-negative viable cells) (U266 cells [7]): decreased viability; cell growth (U266 cells [8]): efficiently suppressed growth; cell growth (MM.1S cells [1]; 5μM single agent, 24, 48 and 72 hours): efficiently suppressed growth; mitochondrial superoxide levels (U266 cells [5]; 5μM): increased superoxide levels |
| vitamin B12 | 620 nM | – | – | – |
